{"source": "paper PMC11203390", "about": "(Molecular Therapy. Nucleic Acids, 2024)", "key": {"siRNA": {"test_system": "siRNA", "assay": "Electrophoretic mobility shift assay", "type": "binding", "settings": "pH 7", "summary_of_the_method": "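Negative-control siRNA mixed with peptide at 1:20–1:100 siRNA:peptide molar ratios in RNase-free water, then incubated 1 h at 4, 25, 37 or 50 °C to encapsulate. For competition, DSS, 8 M urea stock or 20% NaCl stock was added before or after encapsulation. Complexes were run in dye-free glycerol loading buffer (5% final) on 4% agarose gels stained with ethidium bromide.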"}, "Integrin α2 (ITGA2)": {"target": "Integrin α2 (ITGA2) (Homo sapiens, UniProt P17301)", "sequence (P17301 30-1132 limits assumed)": "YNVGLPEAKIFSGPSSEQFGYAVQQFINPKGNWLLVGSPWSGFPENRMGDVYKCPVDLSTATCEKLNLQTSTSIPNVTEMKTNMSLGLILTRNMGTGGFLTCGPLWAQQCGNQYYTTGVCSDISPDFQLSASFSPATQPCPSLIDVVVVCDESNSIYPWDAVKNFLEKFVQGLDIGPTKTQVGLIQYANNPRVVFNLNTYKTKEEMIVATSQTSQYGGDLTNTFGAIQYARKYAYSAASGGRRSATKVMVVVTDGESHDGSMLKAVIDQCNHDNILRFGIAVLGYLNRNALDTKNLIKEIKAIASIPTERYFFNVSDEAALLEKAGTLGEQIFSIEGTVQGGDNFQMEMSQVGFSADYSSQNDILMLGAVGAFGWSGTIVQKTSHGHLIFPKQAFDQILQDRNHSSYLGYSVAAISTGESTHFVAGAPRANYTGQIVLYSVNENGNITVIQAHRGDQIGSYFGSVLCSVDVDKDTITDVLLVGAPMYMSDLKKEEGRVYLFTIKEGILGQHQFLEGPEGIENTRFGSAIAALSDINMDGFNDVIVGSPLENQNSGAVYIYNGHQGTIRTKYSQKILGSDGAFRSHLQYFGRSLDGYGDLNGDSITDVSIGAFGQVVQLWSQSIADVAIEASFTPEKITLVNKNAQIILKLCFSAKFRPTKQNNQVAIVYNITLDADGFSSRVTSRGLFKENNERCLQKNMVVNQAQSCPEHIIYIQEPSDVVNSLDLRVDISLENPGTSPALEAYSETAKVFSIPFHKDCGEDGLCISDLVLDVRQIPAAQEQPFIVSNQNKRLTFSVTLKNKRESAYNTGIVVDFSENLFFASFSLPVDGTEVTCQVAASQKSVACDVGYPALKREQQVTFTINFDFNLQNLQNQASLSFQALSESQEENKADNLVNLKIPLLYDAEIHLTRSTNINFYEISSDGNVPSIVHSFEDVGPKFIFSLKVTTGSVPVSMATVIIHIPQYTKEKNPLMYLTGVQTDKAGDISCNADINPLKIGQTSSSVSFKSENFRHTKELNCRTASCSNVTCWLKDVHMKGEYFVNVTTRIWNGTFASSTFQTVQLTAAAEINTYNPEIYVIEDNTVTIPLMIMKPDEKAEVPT", "assay": "Direct ELISA on HE25-coated plates, ITGA2", "type": "binding", "settings": "negative control receptor"}, "SARS-CoV-2 spike RBD": {"target": "SARS-CoV-2 spike RBD (Severe acute respiratory syndrome coronavirus 2, UniProt P0DTC2)"}}, "data": [{"substance": "stearyl-HEHHEHHEHEHGFLGRVRVLRGDKW-amide [HE25]", "values": [{"measurement": "effect of DSS on binding and preformed complex", "setting": "siRNA; EMSA competition, 20 mg/mL DSS before or after encapsulation, 50°C, molar ratio 1:100", "result": "interfere with the binding and disassemble the preformed complex"}, {"measurement": "effect of urea on binding and preformed complex", "setting": "siRNA; EMSA competition, 1.6 M urea before or after encapsulation, 50°C, molar ratio 1:100", "result": "hindered initial binding but did not affect the ones formed"}, {"measurement": "effect of NaCl on binding and disassembly", "setting": "siRNA; EMSA competition, 4% NaCl before or after encapsulation, 50°C, molar ratio 1:100", "result": "no notable effect on either binding or disassembly"}, {"measurement": "effect of urea on binding", "setting": "siRNA; EMSA competition, urea, 4°C, molar ratio 1:100", "result": "not observed before encapsulation"}, {"measurement": "encapsulation efficiency at 50°C", "setting": "siRNA; EMSA, 50°C", "result": "significantly increases"}, {"measurement": "binding of ITGA2 to HE25", "setting": "Integrin α2 (ITGA2)", "result": "did not efficiently bind"}, {"measurement": "binding of spike RBD to HE25-coated plates", "setting": "SARS-CoV-2 spike RBD", "result": "recognized"}]}]}
